Screening results (PubChem BioAssay)
Compounds with a hit are over-represented: about 1.5% of the library has one in this group of screens.
CCR6 antag: CCR6 (human) receptor antagonism | actives 0.49% (n = 340,000) | inhibition, % at 20 µM | CHO-K1 CCR6 PathHunter beta-arrestin, luminescence, CCL20-stimulated;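 active = compounds whose inhibition of the agonist-driven luminescence signal at 20 µM reaches about 50%, limit read from the data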;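 also: cells stimulated with CCL20 at 14 nM final; plate controls were DMSO with CCL20 for no effect and DMSO without agonist for full effect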
Target sequence (P51684 whole entry, looked up): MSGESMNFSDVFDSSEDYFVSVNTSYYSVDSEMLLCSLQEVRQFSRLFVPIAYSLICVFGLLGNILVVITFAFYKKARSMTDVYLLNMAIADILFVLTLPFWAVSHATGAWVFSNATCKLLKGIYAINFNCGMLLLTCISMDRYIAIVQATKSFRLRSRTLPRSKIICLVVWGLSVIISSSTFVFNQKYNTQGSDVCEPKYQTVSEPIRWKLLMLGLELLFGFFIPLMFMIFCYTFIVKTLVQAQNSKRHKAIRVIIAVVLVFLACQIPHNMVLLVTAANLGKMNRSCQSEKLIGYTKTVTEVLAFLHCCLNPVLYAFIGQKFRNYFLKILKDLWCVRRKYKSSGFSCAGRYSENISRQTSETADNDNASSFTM
APJ antagonist: APJ receptor antagonism. P35414. CHO-K1 APJ beta-arrestin complementation, luminescence. inhibition, % at 20 µM. actives 0.32% (n = 330,000). AID 2521;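 active = inhibition above about 40% at 20 µM, limit read from the data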;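 also: cells challenged with 10 nM apelin-13 agonist together with compound; plate controls were apelin-13 plus DMSO wells for no effect and DMSO wells lacking apelin-13 for full effect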
HTR2A ag: mouse HTR2A agonism via beta-arrestin recruitment; P35363; CHO-K1 mHTR2A beta-arrestin complementation, luminescence; percent of 30 µM serotonin response; activation, % at 7.6 µM; actives 0.66% (n = 360,000); AID 624169;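 active = activation above a run cutoff, the mean activation of all tested compounds plus 3 SD, cut at about 14% in these data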;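 also: 0% = plate median of compound wells and 100% = 30 µM serotonin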
APJ ag: APJ receptor agonism | P35414 | CHO-K1 APJ PathHunter beta-arrestin, luminescence; 0% DMSO wells, 100% apelin | activation, % at 20 µM | actives 0.11% (n = 330,000) | AID 2520;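 active = activation more than six SD over the plate average, tested at 20 µM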;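 also: 0% = DMSO alone and 100% = apelin-13 at 10 nM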
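Test system: CHO-K1 APJ beta-arrestin complementation cell line. Amount: cell density 1000 per well. Controls: DMSO negative, 10 nM Apelin-13 positive. Signal: luminescent beta-gal fragment complementation, chemiluminescent substrate. Read-out basis: agonist-driven arrestin binding to APJ. Timing: compound stimulation 90 min at 25 °C, detection 60 min.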
NTR1 agonist: agonists of human neurotensin receptor NTR1 | NTR1-U2OS beta-arrestin-GFP spot imaging, agonist mode | actives 0.17% (n = 330,000) | activation, % at 20 µM | AID 493036;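 active = activation at or above 40% of the spot to cytoplasm intensity ratio, with at least 20 cells analyzed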;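 also: 0% = DMSO without peptide and 100% = 100 nM NTR1 peptide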
CXCR6 inh: inhibitors of human CXCR6 receptor. O00574. CHO-K1 PathHunter CXCR6 beta-arrestin, luminescence. inhibition, % at 20 µM. actives 0.36% (n = 360,000). AID 602244; in the data active = inhibition above about 34%, passing the limit was not always enough;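 also: antagonist mode with CXCL16 agonist at 10 nM final; 0% = 10 nM CXCL16 with DMSO and 100% = unstimulated wells without agonist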
APJ ag conf: APJ receptor agonism confirmation | activation, % at 20 µM | CHO-K1 APJ PathHunter beta-arrestin, luminescence | actives 10% (n = 310) | shares compounds with APJ ag;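 active = activation above 40%, taking the highest of four retests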;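 also: plate controls were DMSO wells for no effect and apelin-13 at 10 nM for full effect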
APJ antag conf: confirmation of human APJ apelin receptor antagonists | shares compounds with APJ antagonist | inhibition, % at 20 µM | actives 66% (n = 950) | APJ beta-arrestin recruitment, luminescence, antagonist mode; in the data active = inhibition above about 50%
CXCR6 confirm: CXCR6 antagonism confirmation, single concentration. shares compounds with CXCR6 inh. CHO-K1 CXCR6 PathHunter beta-arrestin, luminescence. inhibition, % at 20 µM. actives 65% (n = 700). AID 602409;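 active = mean inhibition over four retests above 40%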;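 also: receptor stimulated with 10 nM CXCL16 agonist; beta-galactosidase fragment complementation upon beta-arrestin recruitment to receptor; plate controls were CXCL16 plus DMSO for no effect and DMSO without CXCL16 for full effect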
MOR ag counter: activates human mu opioid receptor in HTR2A counterscreen; shares compounds with HTR2A ag; AID 624380; actives 5.3% (n = 2,300); U2OS OPRM1 beta-arrestin PathHunter, luminescence; DMSO 0%, DAMGO 9.3 µM 100%; activation, % at 9.3 µM;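 active = mean activation above the mean of DMSO-only wells plus 3 SD, cut at about 0.5% in these data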
m5-HT2A ag conf: confirmation of mouse HTR2A serotonin receptor agonists. shares compounds with HTR2A ag. CHO-K1 PathHunter beta-arrestin recruitment, luminescence; DMSO 0%, 30 µM serotonin 100%. activation, % at 7.6 µM. actives 19% (n = 2,300);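 active = mean activation across triplicates above the hit threshold derived in the original primary screen, cut at about 15% in these data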
Numbers without * were called inactive; . = not tested or not shown.

SMILES	CCR6 antag	APJ antagonist	HTR2A ag	APJ ag	NTR1 agonist	CXCR6 inh	APJ antag conf	others
CC(=O)Nc1ccc(NC(=O)CCC(=O)OCC(=O)c2ccc(C)c([N+](=O)[O-])c2)cc1	42.5	70.2*	-1.0	-9.2	-1.3	10.5	54.5*
Cc1[nH]c2ccccc2c1C(=O)COC(=O)C1CC(O)CN1S(=O)(=O)c1ccc(Cl)cc1 (centres undefined)	-13.8	-15.8	14.8*	28.0*	6.1	-6.3	.	APJ ag conf=4.3;MOR ag counter=-0.4;m5-HT2A ag conf=5.2
Cc1ccc2c(c1)nnn2C1CCN(CC(=O)NCCc2nc3ccccc3[nH]2)CC1	56.6*	41.1*	-4.8	-8.7	0.2	29.3	60.2*
Cc1nn(CC(=O)N2CCN(c3ccccc3)CC2)c(=O)c2cccn12	6.3	-4.4	2.3	-4.5	-0.1	-8.5	.
O=C(O)c1ccc(N/N=C/c2c(F)cccc2Cl)cc1	0.1	4.7	-0.8	-0.1	0.8	10.1	.
CCN(CC)S(=O)(=O)c1cccc(N=Nc2c(O)c3ccccc3oc2=O)c1	58.9*	40.3*	-2.5	-5.5	-0.7	28.8	49.9
CC(C)(C)OC(=O)NCCCCCc1cn([C@@H](CO)C(=O)NCCCCCCCCCCC(=O)N2CCN(C(=O)OC(C)(C)C)CC2)nn1	-17.2	-77.6	14.9*	45.0*	82.3*	-10.7	.	APJ ag conf=52.0*;MOR ag counter=-0.1;m5-HT2A ag conf=18.9*
CC(C)c1ccc(NC(=S)N2CCN(S(=O)(=O)c3ccccc3)CC2)cc1	8.1	-8.0	-2.3	-0.6	4.2	3.8	.
Cc1cc(OCC(=O)N(Cc2cccs2)C2CCS(=O)(=O)C2)ccc1Cl (centres undefined)	7.0	-2.7	0.8	-6.0	34.7	-4.6	.
Cc1c(Cl)sn(-c2ccc(Cl)cc2)c1=O	91.9*	38.3	17.1*	25.6*	1.0	74.5*	.	APJ ag conf=26.3;CXCR6 confirm=94.5*;MOR ag counter=3.3*;m5-HT2A ag conf=0.2
COc1ccccc1NC(=O)CCCC(=O)OCC(=O)c1ccc(F)cc1	12.7	-2.2	-0.4	-3.0	-1.3	-1.4	.
O=C(Nc1ccc(Br)cc1)c1cc([N+](=O)[O-])cc([N+](=O)[O-])c1	-13.5	-19.5	9.1	7.9	13.3	10.5	.
O=C(N/N=C/c1ccc(Cl)cc1Cl)c1cccc(N2CCCC2=O)c1	0.4	-3.9	-2.4	-2.6	0.6	-4.2	.
CC(=O)c1ccc(NC(=O)CCC(=O)OCC(=O)c2cccc([N+](=O)[O-])c2)cc1	54.9*	43.1*	1.4	-14.2	0.3	21.9	76.8*
CCCN(C)C[C@@H]1OCc2cnnn2CCCC(=O)N([C@H](C)CO)C[C@H]1C	.	.	0.6	.	.	-9.0	.
c1cnn(Cc2cnc(N3CCOCC3)s2)c1	3.0	10.7	2.2	-3.2	2.9	-10.7	.
Cc1ccc2nc(C)cc(C(=O)Nc3nccs3)c2c1	7.8	-6.3	2.6	-2.1	2.3	-3.8	.
CCOc1ccc(N2C(=O)CC(NCCc3ccncc3)C2=O)cc1 (centres undefined)	-6.3	8.3	-1.9	-1.1	0.3	-4.6	.
O=C1Nc2ccc(Br)cc2C1=Nc1ccc(-c2nnc3n2CCCCC3)cc1	.	49.3*	.	-19.4	3.0	.	126.1*
COc1cccc(N2CCN(c3ncnc4c3cnn4-c3ccc(C)cc3C)CC2)c1	-7.1	-57.7	15.0*	15.8*	21.7	-4.3	.	APJ ag conf=33.8;MOR ag counter=3.0*;m5-HT2A ag conf=10.4
